Experimental data from different studies.
Protocols differ between the studies behind these lines.
Cell line: HeLa
Effect on: cell growth or viability
Method: MTT

SMILES | conditions | measurement | value
COC(=O)COc1c(Cc2cc(C(C)(C)CC(C)(C)C)cc(-n3nc4ccccc4n3)c2OCC(=O)OC)cc(C(C)(C)CC(C)(C)C)cc1-n1nc2ccccc2n1 | – | GI50 | 8.12 µM
O=C(C=Cc1ccccc1)Nc1cc(-c2ccnc(N3CCC(O)CC3)c2)ccn1 | 72 h | IC50 | 0.0741 µM
C[C@H](CCC(=O)O)[C@H]1CC[C@H]2[C@@H]3CC[C@@H]4C[C@H](O)CC[C@]4(C)[C@H]3CC[C@]12C | 72 h | IC50 | 56 µM
O=C(Nc1cccc([N+](=O)[O-])c1)c1cccs1 | – | IC50 | 282 µM
COc1ccc(COC[C@@](O)(CNCc2ccc(F)cc2)[C@@H]2CC[C@@H](C)C[C@H]2OCc2ccc(OC)cc2)cc1 | 30 µM, 72 h | inhibition | 99.1%
O=C(CCc1ccccc1)Nc1cc(-c2ccnc(N3CCC(O)CC3)c2)ccn1 | 5 µM | inhibition | 82.9%
C[C@@H]1CC[C@@H]([C@@](C)(O)Cn2cnc3ccccc32)[C@H](OCc2ccccc2)C1 | 30 µM, 72 h | inhibition | 86.3%
O=C(C=Cc1ccc(F)cc1)Nc1cc(-c2ccnc(N3CCC(O)CC3)c2)ccn1 | 5 µM | inhibition | 67.2%
COc1cccc2c1C(=O)c1c(O)c3c(c(O)c1C2=O)C[C@@](O)(C(=O)CO)C[C@@H]3O[C@H]1C[C@H](N)[C@H](O)[C@H](C)O1 | – | GI50 | 4.21 µM
O=C(Nc1cccc([N+](=O)[O-])c1)c1ccco1 | – | IC50 | 637 µM
[NH2][Pt]([NH2])([Cl])[Cl] | 72 h | IC50 | 6.8 µM
Cc1cccc(/C=C/C(=O)Nc2cc(-c3ccnc(N4CCOCC4)c3)ccn2)c1 | 5 µM | inhibition | 72%
COc1ccc(COC[C@@](O)(CNCc2ccccc2)[C@@H]2CC[C@@H](C)C[C@H]2OCc2ccc(OC)cc2)cc1 | 30 µM, 72 h | inhibition | 97.4%
O=C(C=Cc1ccccc1)Nc1cccc(-c2ccnc(N3CCC(CO)CC3)c2)c1 | 5 µM | inhibition | 73.1%
C=C(COCc1ccc(F)cc1)[C@@H]1CC[C@@H](C)C[C@H]1OCc1ccc(F)cc1 | 10 µM, 72 h | inhibition | 32.8%
O=c1c(C=NNC(=S)Nc2ccccc2)coc2ccccc12 | 48 h | IC50 | 91.9 µM
Cc1cc(NC(=O)C=Cc2ccccc2)cc(-c2ccnc(N3CCOCC3)c2)c1 | 5 µM | inhibition | 16.2%
C=C(COCc1ccc(OC)cc1)[C@@H]1CC[C@@H](C)C[C@H]1OCc1ccc(OC)cc1 | 30 µM, 72 h | inhibition | 60.6%
